Reference: ChEMBL document CHEMBL1141585, “5,5,6-Fused tricycles bearing imidazole and pyrazole 6-methylidene penems as broad-spectrum inhibitors of beta-lactamases” (Bioorg Med Chem, 2008)

Legend:
Escherichia coli [1] = assay: Antimicrobial activity against Escherichia coli GC 2920 expressing IRT2 beta-lactamase after 18 to 24 hrs by broth microdilution method; type: functional
Outline: (§1)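 CLSI broth microdilution in Mueller–Hinton II broth. Serial dilutions of piperacillin alone or piperacillin plus inhibitor; inoculum 10⁵ CFU/ml. Piperacillin + tazobactam run as comparator. MIC read as endpoint.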

Serratia marcescens [2] = assay: Antimicrobial activity against Serratia marcescens GC 4132 expressing AmpC beta-lactamase after 18 to 24 hrs by broth microdilution method; type: functional; outline: as §1; further: test concentration or dose not given here
Escherichia coli [3] = assay: Antibacterial efficacy against Escherichia coli LSU 80-8 infected ip dosed CD1 mouse model; type: functional
Outline: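 Female CD-1 mice, five per dose level, five dose levels per compound. Lethal intraperitoneal challenge (10–100 LD₅₀), then intravenous piperacillin alone or piperacillin plus inhibitor at a 4:1 (Pip:Inhibitor) ratio. Survival read at 7 days; ratios from three separate tests pooled; ED₅₀ by probit analysis.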

Enterobacter cloacae [4] = assay: Antimicrobial activity against Enterobacter cloacae GC 6991 expressing AmpC beta-lactamase after 18 to 24 hrs by broth microdilution method; type: functional; outline: as §1; further: test concentration or dose not given here
Enterobacter cloacae [5] = assay: Antimicrobial activity against Enterobacter cloacae GC 1477 expressing AmpC beta-lactamase after 18 to 24 hrs by broth microdilution method; type: functional; outline: as §1; further: test concentration or dose not given here
Escherichia coli [6] = assay: Antimicrobial activity against Escherichia coli GC 2844 after 18 to 24 hrs by broth microdilution method; type: functional; outline: as §1
Escherichia coli [7] = assay: Antimicrobial activity against Escherichia coli GC 2203 after 18 to 24 hrs by broth microdilution method; type: functional; outline: as §1
Escherichia coli [8] = assay: Antimicrobial activity against Escherichia coli GC 2906 expressing Imi1 beta-lactamase after 18 to 24 hrs by broth microdilution method; type: functional; outline: as §1; further: test concentration or dose not given here
Escherichia coli [9] = assay: Antimicrobial activity against Escherichia coli GC 2905 expressing P99 beta-lactamase after 18 to 24 hrs by broth microdilution method; type: functional; outline: as §1
[10] = Inhibition of AmpC beta-lactamase
Outline: (§2)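 Spectrophotometric β-lactamase inhibition assay (Bush method) with nitrocefin as substrate. Tazobactam standard included in each experiment. IC₅₀ derived by curve fitting.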

Escherichia coli [11] = assay: Antimicrobial activity against Escherichia coli GC 2894 expressing AmpC beta-lactamase after 18 to 24 hrs by broth microdilution method; type: functional; outline: as §1
Escherichia coli [12] = assay: Antimicrobial activity against Escherichia coli GC 2847 expressing TEM1 beta-lactamase after 18 to 24 hrs by broth microdilution method; type: functional; outline: as §1; further: test concentration or dose not given here
Staphylococcus aureus = assay: Antimicrobial activity against Staphylococcus aureus GC 2216 after 18 to 24 hrs by broth microdilution method; type: functional; outline: as §1; further: test concentration or dose not given here
Escherichia coli [13] = assay: Antimicrobial activity against Escherichia coli GC 2805 expressing CcrA beta-lactamase after 18 to 24 hrs by broth microdilution method; type: functional; outline: as §1
[14] = Inhibition of Imi1 beta lactamase
Escherichia coli [15] = assay: Antimicrobial activity against Escherichia coli GC 2883 expressing OXA10 and PSE2 beta-lactamase after 18 to 24 hrs by broth microdilution method; type: functional; outline: as §1
Enterobacter cloacae [16] = assay: Antimicrobial activity against Enterobacter cloacae GC 1475 expressing P99 beta-lactamase after 18 to 24 hrs by broth microdilution method; type: functional; outline: as §1; further: test concentration or dose not given here
[17] = Inhibition of TEM1 beta-lactamase; outline: as §2
Pseudomonas aeruginosa = assay: Antimicrobial activity against Pseudomonas aeruginosa GC 1764 expressing AmpC beta-lactamase after 18 to 24 hrs by broth microdilution method; type: functional; outline: as §1; further: test concentration or dose not given here
[18] = system: Stenotrophomonas maltophilia; assay: Antimicrobial activity against Stenotrophomonas maltophilia GC 1721 expressing L1 beta-lactamase after 18 to 24 hrs by broth microdilution method; type: functional; outline: as §1; further: test concentration or dose not given here
Escherichia coli [19] = assay: Antimicrobial activity against Escherichia coli GC 2253 expressing IRT2 beta-lactamase after 18 to 24 hrs by broth microdilution method; type: functional; outline: as §1; further: test concentration or dose not given here
Enterobacter cloacae [20] = assay: Antimicrobial activity against Enterobacter cloacae GC 4142 expressing AmpC beta-lactamase after 18 to 24 hrs by broth microdilution method; type: functional; outline: as §1; further: test concentration or dose not given here
Serratia marcescens [21] = assay: Antimicrobial activity against Serratia marcescens GC 1781 expressing Sme1 and AmpC beta-lactamase after 18 to 24 hrs by broth microdilution method; type: functional; outline: as §1; further: test concentration or dose not given here
Escherichia coli [22] = assay: Antimicrobial activity against Escherichia coli GC 2804 expressing imp beta-lactamase after 18 to 24 hrs by broth microdilution method; type: functional; outline: as §1; further: test concentration or dose not given here

Structure (SMILES) | MIC (Escherichia coli [1]) [µg/mL] | MIC (Serratia marcescens [2]) [µg/mL] | MIC (Enterobacter cloacae [4]) [µg/mL] | MIC (Enterobacter cloacae [5]) [µg/mL] | MIC (Escherichia coli [6]) [µg/mL] | MIC (Escherichia coli [7]) [µg/mL] | MIC (Escherichia coli [8]) [µg/mL] | MIC (Escherichia coli [9]) [µg/mL] | IC50 [10] [nM] | MIC (Escherichia coli [11]) [µg/mL] | MIC (Escherichia coli [12]) [µg/mL] | MIC (Staphylococcus aureus) [µg/mL] | MIC (Escherichia coli [13]) [µg/mL] | MIC (Escherichia coli [15]) [µg/mL] | MIC (Enterobacter cloacae [16]) [µg/mL] | IC50 [17] [nM] | MIC (Pseudomonas aeruginosa) [µg/mL] | MIC [18] [µg/mL] | MIC (Escherichia coli [19]) [µg/mL] | MIC (Enterobacter cloacae [20]) [µg/mL] | further results
O=C([O-])C1=CS[C@@H]2/C(=C\c3cn4c(n3)nc3n4CCCC3)C(=O)N12.[Na+] | 2 | 1 | 16 | > 64 | 2 | 1 | 64 | 2 | 1.4 | 2 | 8 | 0.25 | > 64 | 2 | 2 | 2.4 | 32 | > 64 | 16 | 8 | ED50 (Escherichia coli [3]): 32.5 mg/kg; IC50 [14]: 14 nM; MIC (Serratia marcescens [21]): 0.5 µg/mL; MIC (Escherichia coli [22]): < 0.06 µg/mL
CCOC(=O)N1CCc2c(oc3cc(/C=C4/C(=O)N5C(C(=O)[O-])=CS[C@H]45)nn23)C1.[Na+] | 4 | 8 | 64 | > 64 | 2 | 2 | 64 | 32 | 4 | 64 | 32 | 16 | > 64 | 8 | 64 | 1.2 | > 64 | > 64 | 16 | 64 | IC50 [14]: 98 nM; MIC (Serratia marcescens [21]): 2 µg/mL; MIC (Escherichia coli [22]): < 0.06 µg/mL
O=C([O-])C1=CS[C@@H]2/C(=C\c3cc4oc5c(n4n3)CCOC5)C(=O)N12.[Na+] | 2 | 8 | 16 | 64 | 2 | 4 | 8 | 16 | 4 | 16 | 32 | 16 | > 64 | 8 | 32 | 4.3 | 32 | > 64 | 16 | 32 | IC50 [14]: 140 nM; MIC (Serratia marcescens [21]): 2 µg/mL; MIC (Escherichia coli [22]): < 0.06 µg/mL
O=C([O-])C1=CS[C@@H]2/C(=C\c3cn4c5c(sc4n3)COCC5)C(=O)N12.[Na+] | 2 | 2 | 16 | 16 | 2 | 4 | 2 | 8 | 1.5 | 2 | 4 | 2 | > 64 | 4 | 8 | 2.8 | 4 | > 64 | 16 | 8 | ED50 (Escherichia coli [3]): 25.3 mg/kg; IC50 [14]: 100 nM; MIC (Serratia marcescens [21]): 1 µg/mL; MIC (Escherichia coli [22]): < 0.06 µg/mL
O=C([O-])C1=CS[C@@H]2/C(=C\c3cc4oc5c(n4n3)CCCC5)C(=O)N12.[Na+] | 4 | 8 | 32 | 64 | 2 | 2 | 4 | 32 | 5.5 | 32 | 16 | 16 | > 64 | 8 | 32 | 4 | 64 | > 64 | 16 | 32 | IC50 [14]: 160 nM; MIC (Serratia marcescens [21]): 2 µg/mL; MIC (Escherichia coli [22]): < 0.06 µg/mL
O=C([O-])C1=CS[C@@H]2/C(=C\c3cn4c5c(sc4n3)CCC5)C(=O)N12.[Na+] | 2 | 2 | 16 | 16 | 2 | 2 | 2 | 4 | 2.1 | 2 | 4 | 2 | > 64 | 2 | 4 | 1.4 | 2 | > 64 | 8 | 4 | ED50 (Escherichia coli [3]): 19 mg/kg; MIC (Serratia marcescens [21]): 1 µg/mL; MIC (Escherichia coli [22]): < 0.06 µg/mL
O=C([O-])C1=CS[C@@H]2/C(=C/c3cc4oc5c(n4n3)CCOC5)C(=O)N12.[Na+] | 8 | 32 | 32 | > 64 | 2 | 2 | 64 | 32 | 53 | 32 | > 64 | 64 | > 64 | 16 | 32 | 150 | 64 | > 64 | 32 | > 64 | IC50 [14]: 2900 nM; MIC (Serratia marcescens [21]): 4 µg/mL; MIC (Escherichia coli [22]): 0.12 µg/mL
Cn1c2ccccc2n2cc(/C=C3/C(=O)N4C(C(=O)[O-])=CS[C@H]34)nc12.[Na+] | 4 | 16 | 32 | > 64 | 4 | 2 | 16 | 32 | 16 | 32 | > 64 | 64 | > 64 | 64 | 64 | 24 | 64 | > 64 | 32 | > 64 | IC50 [14]: 50 nM; MIC (Serratia marcescens [21]): 2 µg/mL; MIC (Escherichia coli [22]): < 0.06 µg/mL
CCN1CCN(C(=O)N[C@@H](C(=O)N[C@@H]2C(=O)N3[C@@H]2SC(C)(C)[C@@H]3C(=O)O)c2ccccc2)C(=O)C1=O [PIPERACILLIN] | – | – | – | – | – | – | – | – | – | – | – | – | – | – | – | – | – | – | – | – | ED50 (Escherichia coli [3]): > 128 mg/kg
